These results are taken from ChEMBL document CHEMBL4425092, “ent-Labdane Diterpenoids from the Aerial Parts of Eupatorium obtusissmum” (2016).

Type in all cases: functional
The test system of one assay is HBL-100. Nature of the assay: Antiproliferative activity against human HBL100 cells after 48 hrs by sulforhodamine B assay. The note with it: HBL-100, 48 h. The gist of the method:
(§1)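 Cells seeded at 2500 per well and treated from day 1 after plating for 48 h, in triplicate, at dilutions over 0.001–100 μM. Stocks were made in DMSO at 400× the top final concentration, and vehicle controls received 0.25% v/v DMSO. Cells were fixed with ice-cold TCA for 60 min at 4 °C, then stained with SRB. OD was read at 530 nm, corrected for medium-only background, and GI50 was calculated by NCI formulas.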
For orientation: The SRB assay estimates cell density from bound dye.

Another assay relates to HeLa. The experiment in a line: Antiproliferative activity against human HeLa cells after 48 hrs by sulforhodamine B assay. The method, boiled down:
as §1

In a further assay the test system is T47D. Nature of the assay: Antiproliferative activity against human T47D cells after 48 hrs by sulforhodamine B assay. The method, boiled down:
(§2)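 Plating was at 5000 cells per well, with 48 h drug exposure starting on day 1, in triplicate, at dilutions spanning 0.001–100 μM. DMSO stocks were 400× the top final concentration, and vehicle controls received 0.25% v/v DMSO. Cells were fixed with cold TCA for 60 min at 4 °C, and growth was measured by SRB. Absorbance at 530 nm was corrected for medium-only blank wells, and GI50 was derived by NCI formulas.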

A further assay concerns A549. Nature of the assay: Antiproliferative activity against human A549 cells after 48 hrs by sulforhodamine B assay. The note with it: A549, 48 h. The method, boiled down:
as §1

In a further assay the test system is WiDr. The experiment in a line: Antiproliferative activity against human WiDr cells after 48 hrs by sulforhodamine B assay. The method, boiled down: as §2
The test system of a further assay is SW1573. Nature of the assay: Antiproliferative activity against human SW1573 cells after 48 hrs by sulforhodamine B assay. The following applies: SW1573, 48 h. The gist of the method:
as §2

With `CC1=CC(=O)O[C@H]1C[C@@H]1[C@@H](C)C(=O)C[C@@H]2C(C)(C)[C@@H](O)CC[C@@]12C`, the GI50 in the assay with HBL-100, with HeLa, in the assay with T47D, in the assay with A549, in the assay with WiDr and in the assay on SW1573 was over 100 µM each time.
Take `CC1=CC(=O)O[C@@H]1C[C@@H]1[C@@H](C)C(=O)C[C@@H]2C(C)(C)[C@@H](O)CC[C@@]12C`: the GI50 with HBL-100, in the assay with HeLa, with T47D, in the assay on A549, in the assay on WiDr and in the assay on SW1573 was over 100 µM throughout.
For `C=C1CC[C@@H]2C(C)(C)[C@H](O)CC[C@@]2(C)[C@@H]1C[C@H]1OC(=O)C=C1C`, the 50% growth inhibitory concentration (GI50) – broadly, the concentration giving 50% growth inhibition – with HBL-100 is over 100 µM; in the assay with HeLa it was 62 µM; in the assay on T47D it was over 100 µM; in the assay with A549, 59 µM; with WiDr, over 100 µM; with SW1573, over 100 µM.
Regarding `C=C1[C@@H](OC(C)=O)C[C@@H]2C(C)(C)[C@@H](O)CC[C@@]2(C)[C@@H]1C[C@H]1OC(=O)C=C1C`, the GI50 in the assay with HBL-100 was determined as 35 µM; in the assay on HeLa it was 19 µM; with T47D, 24 µM; in the assay with A549, 23 µM; with WiDr, 32 µM; in the assay with SW1573 it was 57 µM.
In the case of `COc1cc([C@@H]2c3cc4c(cc3[C@@H](O[C@@H]3O[C@@H]5CO[C@@H](C)O[C@H]5[C@H](O)[C@H]3O)[C@H]3COC(=O)[C@H]23)OCO4)cc(OC)c1O` [ETOPOSIDE], the GI50 in the assay on HBL-100 worked out at 2.3 µM; in the assay on HeLa, 3 µM; in the assay on T47D, 22 µM; with A549, 0.7 µM; in the assay with WiDr it was 23 µM; with SW1573, 15 µM.
As to `C=C1CC[C@@H]2C(C)(C)[C@@H](O)CC[C@@]2(C)[C@@H]1C[C@H]1OC(=O)C=C1C`, the 50% growth inhibitory concentration (GI50) with HBL-100 was over 100 µM; in the assay with HeLa, 62 µM; with T47D, over 100 µM; in the assay on A549, 44 µM; with WiDr it was over 100 µM; with SW1573 it was over 100 µM.
As to `CC1=CC(=O)O[C@@H]1C[C@@H]1[C@@H](C)C(=O)C[C@@H]2C(C)(C)[C@H](O)CC[C@@]12C`, the GI50 with HBL-100, with HeLa, with T47D, with A549, in the assay on WiDr and in the assay with SW1573 was over 100 µM in each case.
